Changes are numbered by the printed parent chain. Numbered stars: 1 amine (or outer) side, 2 acyl side, 3 side chain; on linkers, the order of the positions; unused ones are H or OH. Square brackets hold non-standard residues; d marks the D form. Peptide text beside a SMILES is read from it. * marks the point of attachment. Isonicotinoyl(2-(4-Me-2-Py)) = Cc1ccnc(-c2cc(C(=O)*)ccn2)c1; X1 = O=C([C@H](Cc1c(F)cc(O)c(F)c1F)N[*:1])[*:2]
What was measured:
[1] = biological target: T1, wt-α2 (Escherichia coli, UniProt P00452); assay: Flash-quench transient absorption: •F3Y radical in presence of wt-α2; assay type: biochemical
T1 sequence (P00452 1-761): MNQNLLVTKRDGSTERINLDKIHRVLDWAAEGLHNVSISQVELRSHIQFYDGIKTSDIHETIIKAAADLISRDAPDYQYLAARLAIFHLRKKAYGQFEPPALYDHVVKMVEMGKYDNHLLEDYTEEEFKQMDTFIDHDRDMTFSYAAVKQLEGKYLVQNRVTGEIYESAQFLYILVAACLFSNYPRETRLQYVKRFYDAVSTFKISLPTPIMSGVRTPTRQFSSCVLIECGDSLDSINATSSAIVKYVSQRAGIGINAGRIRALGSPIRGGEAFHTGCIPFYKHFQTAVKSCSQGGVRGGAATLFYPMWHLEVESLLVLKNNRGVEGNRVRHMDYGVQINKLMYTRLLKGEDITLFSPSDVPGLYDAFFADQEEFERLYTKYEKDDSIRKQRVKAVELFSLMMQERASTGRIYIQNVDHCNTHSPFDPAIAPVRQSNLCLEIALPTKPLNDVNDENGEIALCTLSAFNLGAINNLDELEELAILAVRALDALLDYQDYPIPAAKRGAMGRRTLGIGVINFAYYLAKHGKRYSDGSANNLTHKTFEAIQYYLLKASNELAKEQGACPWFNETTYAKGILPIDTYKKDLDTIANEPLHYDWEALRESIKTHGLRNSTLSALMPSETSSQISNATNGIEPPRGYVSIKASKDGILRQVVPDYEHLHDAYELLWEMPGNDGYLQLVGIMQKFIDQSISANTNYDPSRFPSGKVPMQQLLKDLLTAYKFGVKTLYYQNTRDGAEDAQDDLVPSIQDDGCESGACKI

[2] = biological target: T2, Y730F-α2 (Escherichia coli, UniProt P00452, Y730F); assay: Flash-quench transient absorption: •F3Y radical in presence of Y730F-α2; assay type: biochemical; conditions: for radical lifetime change / radical injection (in words): Y730F-α2; for •F3Y lifetime: monoexponential, 50 μM peptide
T2 sequence (P00452 1-761 Y730F): T1 sequence (P00452 1-761) with Y730F
How it was run: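 Laser flash-quench transient absorption at 23 °C in 50 mM sodium borate, pH 8.3, 15 mM MgSO4, 5% v/v glycerol. Final mix: 50 μM Re-labelled test peptide, 100 μM α2 mutant, 1 mM Ru(NH3)6Cl3, 1 mM CDP, 3 mM ATP, flowing through the cuvette. α2 was N-terminally His6-tagged E. coli protein, IPTG-induced in BL21(DE3) and Ni-NTA purified. Excitation was a 7 ns 355 nm pulse. Decays averaged 3–6 traces and were fitted by weighted least squares from 1 μs.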

[3] = test system: α2 mutants; assay: Charge-separated state lifetime in presence of α2 proteins; assay type: physicochemical, Escherichia coli; conditions: each of the protein mutants, in words
[4] = biological target: T3, C439S-α2 (Escherichia coli, UniProt P00452, C439S); assay: Flash-quench transient absorption: •F3Y radical in presence of C439S-α2; assay type: biochemical
T3 sequence (P00452 1-761 C439S): T1 sequence (P00452 1-761) with C439S

[5] = C439S-α2, average across three wavelengths (395, 410, 425 nm)

CC[C@H](C)[C@H](NC(=O)[C@H](CCC(N)=O)NC(=O)CNC(=O)[C@@H](NC(=O)[C@H](CC(C)C)NC(=O)[C@H](Cc1c(F)cc(O)c(F)c1F)NC(=O)c1ccnc(-c2cc(C)ccn2)c1)C(C)C)C(=O)N[C@@H](CC(=O)O)C(=O)N[C@@H](CO)C(=O)N[C@@H](CCC(=O)O)C(=O)N[C@H](C(=O)N[C@@H](CC(=O)O)C(=O)N[C@H](C(=O)N[C@@H](CC(=O)O)C(=O)N[C@@H](CC(=O)O)C(=O)N[C@@H](CC(C)C)C(=O)N[C@@H](CO)C(=O)N[C@@H](CC(N)=O)C(=O)N[C@@H](Cc1ccccc1)C(=O)N[C@@H](CCC(N)=O)C(=O)N[C@@H](CC(C)C)C(=O)O)[C@@H](C)O)C(C)C [[Re]–F3Y–βC19] ({Isonicotinoyl(2-(4-Me-2-Py))}-[X1]LVGQIDSEVDTDDLSNFQL-OH; N-terminus and C-terminus assumed)
•F3Y radical decay profile (in words) ([1]; wt-α2): biexponential decay owing to the contribution of a significantly shorter lifetime component | injection rate ([1]; wt-α2, Eq. 1: kox = 1/τon − 1/τoff): (3 ± 2) × 10^5 s^−1 | •F3Y lifetime, short phase ([1]; wt-α2, averaged across wavelengths): 3.0 ± 1.4 μs | •F3Y lifetime, long phase ([1]; wt-α2, averaged across wavelengths, 50 μM peptide, 100 μM α2, 1 mM Ru(NH3)6Cl3, 1 mM CDP, 3 mM ATP, borate pH 8.3): 15.4 ± 0.5 μs | radical lifetime change / radical injection (in words) [2]: radical injection into the surface of the protein is blocked | •F3Y lifetime ([2]; Y730F-α2, 395 nm, 100 μM α2, pH 8.3): 14.4 ± 0.2 μs | •F3Y lifetime ([2]; Y730F-α2, 410 nm, 100 μM α2, pH 8.3): 13.7 ± 0.2 μs | •F3Y lifetime ([2]; Y730F-α2, 425 nm, 100 μM α2, 1 mM Ru(NH3)6Cl3, 1 mM CDP, 3 mM ATP, borate pH 8.3): 14.0 ± 0.2 μs | radical lifetime change / radical injection (in words) ([2]; listed as [Re]–•F3Y–βC19): no significant change in radical lifetime | charge-separated state lifetime vs protein mutant [3]: Identical lifetimes | •F3Y radical decay profile (in words) ([4]; C439S-α2): biexponential decay owing to the contribution of a significantly shorter lifetime component | •F3Y radical decay: small amplitude component ("on" state) ([4]; C439S-α2): 20% | amplitude of long phase ([4]; C439S-α2, 395 nm): 81% | amplitude of short phase ([4]; C439S-α2, 395 nm): 19% | •F3Y lifetime, short phase ([4]; C439S-α2, 395 nm, biexponential): 2.2 ± 1 μs | •F3Y lifetime, long phase ([4]; C439S-α2, 395 nm, biexponential, 50 μM peptide, 100 μM C439S-α2, 1 mM Ru(NH3)6Cl3, 1 mM CDP, 3 mM ATP, borate pH 8.3): 17.3 ± 0.9 μs | •F3Y lifetime, "off" state [4, 5]: 16.9 ± 0.7 μs | •F3Y lifetime, "on" state [4, 5]: 2.5 ± 1.0 μs

Source: publication PMC3268775 (Journal of the American Chemical Society, 2012)
